Experimental data as given in ChEMBL document CHEMBL2331545, “Synthesis of antioxidants for prevention of age-related macular degeneration” (J Nat Prod, 2013).
The source made the active and inactive calls. No cut-off for these calls is given here.

What was measured:
ARPE-19 = experiment: Inhibition of intracellular A2E photooxidation in human ARPE19 cells at 20 uM after 18 days; format: functional, cell-based
Outline: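 ARPE-19 cells (lacking endogenous A2E) grown to confluence for 5 days, then fed 10 µM synthetic A2E for 18 days in medium with 10% FBS. Antioxidant at 20 µM present on days 10–18. Cells washed in DPBS and irradiated at 430 nm (2.8 mW/cm2) for 10 min. Trypsinised, counted, dried, methanol-extracted. A2E quantified by reversed-phase HPLC; loss versus unirradiated cells gave percent photooxidation.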

[1] = Inhibition of A2E photooxidation at 100 uM after 5 mins by reversed-phase HPLC analysis; format: functional
Outline: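 Cell-free assay: A2E (200 µM DMSO stock) added to DPBS, antioxidant from DMSO solution added to 100 µM final. Irradiated at 430 nm (2.8 mW/cm2) for 5 min. Samples diluted with EtOH and analysed by reversed-phase HPLC under dim red light. Percent photooxidation taken as A2E loss relative to unirradiated samples.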

SMILES	inhibition (ARPE-19)	inhibition [1]
O=c1c(O)c(-c2ccc(O)c(O)c2)oc2c(CN3CCc4cc(O)c(O)cc4C3)c(O)cc(O)c12	Active	Active
O=c1c(O)c(-c2ccc(O)c(O)c2)oc2c(CN3CCN(Cc4c(O)cc(O)c5c(=O)c(O)c(-c6ccc(O)c(O)c6)oc45)CC3)c(O)cc(O)c12	Active	Active
O=c1c(O)c(-c2ccc(O)c(O)c2)oc2cc(O)cc(O)c12	Active	Active
O=c1c(O)c(-c2ccc(O)c(O)c2)oc2c(CN3CCOCC3)c(O)cc(O)c12	Active	Active
CN(CCN(C)Cc1c(O)cc(O)c2c(=O)c(O)c(-c3ccc(O)c(O)c3)oc12)Cc1c(O)cc(O)c2c(=O)c(O)c(-c3ccc(O)c(O)c3)oc12	Active	Active
